Measured values pooled from the literature.
Each line is one published result; the experiments were not run side by side.
Target: Mitogen-activated protein kinase 12 (MAPK12, Homo sapiens, UniProt P53778)
Sequence (P53778 1-367, as in one of the studies): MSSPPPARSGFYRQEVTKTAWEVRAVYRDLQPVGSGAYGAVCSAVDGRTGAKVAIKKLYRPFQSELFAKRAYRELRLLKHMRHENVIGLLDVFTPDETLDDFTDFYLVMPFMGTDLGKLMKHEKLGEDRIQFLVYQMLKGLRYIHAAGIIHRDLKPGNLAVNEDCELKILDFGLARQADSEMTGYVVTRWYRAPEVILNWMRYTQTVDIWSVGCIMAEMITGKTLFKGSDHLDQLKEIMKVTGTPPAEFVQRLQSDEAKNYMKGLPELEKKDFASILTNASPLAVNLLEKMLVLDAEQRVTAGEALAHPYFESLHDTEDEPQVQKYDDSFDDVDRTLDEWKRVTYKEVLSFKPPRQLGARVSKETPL

COc1ncc2cc3ccccc3nc2c1C#N — remaining binding (cell-free assay; competition with immobilised ligand; 5 µM): 96%
N[C@H]1CCN(c2nccc(-c3cnn4ncccc34)n2)C1 — remaining binding (binding; 1 µM): 86%
Cc1c[nH]c2nccc(Oc3c(F)cc(Nc4cc(Cl)nc(N)n4)cc3F)c12 — remaining binding (cell-free assay; competition with immobilised ligand; 0.1 µM): 100%
O=C(NCC1CCOCC1)c1n[nH]cc1NC(=O)c1c(F)cccc1F — remaining binding (binding; competition with immobilised ligand; 1 µM): 100%
CN(C)c1nccc(-c2cnc3ncccn23)n1 — remaining binding (binding; 1 µM): 90%
C[C@@H]1CN(c2cc(-c3n[nH]c4ccc(OC5(C)CC5)cc34)ncn2)C[C@H](C)O1 — remaining binding (cell-free assay; competition with immobilised ligand; 0.1 µM): 96%
c1cncc(-c2cccc(Nc3nccc(NC4CCCCC4)n3)c2)c1 — remaining binding (binding; competition with immobilised ligand; 10 µM): 84%
COc1cnc(Nc2cccc(S(N)(=O)=O)c2)nc1N1CCN(c2ccccc2)C(=O)C1 — remaining binding (binding; competition with immobilised ligand; 1 µM): 100%
C[C@@H]1CCN(c2nccc(-c3cnn4ncccc34)n2)C1 — remaining binding (binding; 1 µM): 47%
O=C(c1ccc(Nc2ncc(Cl)c(-c3cc4ccccc4s3)n2)cc1)N1CCC(N2CCCC2)CC1 — remaining binding (binding; competition with immobilised ligand; 1 µM): 86%
C[C@@H](c1ccc(-n2cnc3c(N)ncnc32)cc1)N1CCc2nn(C)c(Cc3ccccc3)c2C1=O — remaining binding (binding; competition with immobilised ligand; 0.1 µM): 90%
O=C(Nc1cccnn1)N1CC(C/C=C/c2cncc(Oc3ccc(C(F)(F)F)cn3)n2)C1 — remaining binding (cell-free assay; competition with immobilised ligand; 1 µM): 100%
CN(CCCC(F)(F)F)c1nccc(-c2cnn3ncccc23)n1 — remaining binding (binding; 1 µM): 100%
CN(c1ccnc(CNc2nc(Nc3ccc4c(c3)CC(=O)N4)ncc2C(F)(F)F)n1)S(C)(=O)=O — remaining binding (cell-free assay; competition with immobilised ligand; 1 µM): 58%
Cc1cnn2ncc(-c3ccnc(N(C)C)n3)c2c1 — remaining binding (binding; 1 µM): 85%
Cc1nc(N2CC[C@@H](O)C2)ncc1-c1cc(C(F)(F)F)cc2[nH]ncc12 — remaining binding (binding; competition with immobilised ligand; 1 µM): 100%
O=C(c1ccc(Nc2nccc(-c3cc4ccccc4s3)n2)cc1)N1CCC(N2CCCC2)CC1 — remaining binding (binding; competition with immobilised ligand; 1 µM): 88%
Cc1cc(Nc2nccc(C)n2)cc(-c2cnc([C@@]3(O)CC[C@H](C(=O)O)C(C)(C)C3)s2)c1 — remaining binding (binding; competition with immobilised ligand; 1 µM): 31.2%
CN(C)c1ncc(F)c(-c2cnn3ncccc23)n1 — remaining binding (binding; 1 µM): 100%
O=C(c1ccc(Nc2ncc(Cl)c(-c3ccc(Cl)s3)n2)cc1)N1CCC(N2CCCC2)CC1 — remaining binding (binding; competition with immobilised ligand; 1 µM): 100%
